TAAR1 agonist: human TAAR1 agonism; CHO RD-HGA16 TAAR1, Fluo-8 calcium fluorescence; vehicle wells 0%, saturating PEA agonist 100%; activation, % at 3 µM; hit rate 0.99% among 360,000;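 active means activation above the mean activation of all test compounds in the run plus 3 SD, cut at about 38% in these data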
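Test system: RD-HGA16 (CHO) cells co-expressing Gα16 and hTAAR1 / Benchmarks: DMSO vehicle as 0%, PEA at EC100 as 100% / Repeats: no replicates (n 1) / Measure: % activation from peak over basal fluorescence ratio, DMSO-to-PEA scaled / Timing: 17-24 h plating, Fluo-8 75 min 37 °C, 30 min RT / Technique: kinetic Fluo-8 calcium fluorescence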
LANA-H2B inh: blocks KSHV LANA binding to histone H2A/H2B; Q9QR71; cell-free LANA-H2A/H2B peptide, fluorescence polarization; inhibition, % (test concentration not listed); hit rate 0.6% among 320,000; in the data active means inhibition mostly above about 10%, no sharp cut-off; inactive means mostly below about 6.7%
GPR7 antag: blocks human GPR7 receptor signaling; inhibition, % at 4.4 µM; AID 1861; GPR7-expressing cells, fluorescence antagonist assay; hit rate 1.1% among 290,000; P48145; in the data active means inhibition above about 16%, passing the limit was not always enough;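 further: cells stimulated with the agonist NPW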
TRPML3 ag: activates the human TRPML3 channel. Q8TDD5. HEK293 TRPML3-YFP, Fluo-8 calcium fluorescence; 100% = the carbachol control signal. activation, % at 3 µM. hit rate 0.29% among 220,000. AID 1448;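 active means activation above its plate's cutoff, the mean activation of the plate's test wells plus 3 SD, cut at about 12% in these data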
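system = HEK293 cells stably carrying human TRPML3-YFP | doses = one concentration, 3 µM nominal, 0.3% DMSO | timing = dye loading 1 h 37 °C then 30 min ambient, 125 s read | detection = Fluo-8 calcium dye fluorescence, ex 470-495, em 515-575 nm | benchmarks = high control carbachol 87 µM, low control DMSO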
TRPN1 ag: activates the zebrafish TRPN1 channel; HEK293 zebrafish TRPN1-YFP, Fluo-8 calcium fluorescence; 100% = response to 87 µM carbachol; hit rate 0.18% among 220,000; activation, % at 3 µM;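 active means activation above its plate's cutoff, the mean activation of test wells on that plate plus 3 SD, cut at about 19% in these data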
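Material – zebrafish TRPN1-YFP in HEK293 cells · Doses – 3 µM single point · Schedule – dye 1 h 37 °C plus 30 min RT · Signal – Fluo-8 calcium fluorescence, excitation 470-495 nm, emission 515-575 nm · Read-out – % activation versus carbachol response · Control set – carbachol high, DMSO low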
TAAR1 antag: antagonists of human TAAR1; Q96RJ0; CHO RD-HGA16 TAAR1, Fluo-8 calcium fluorescence, antagonist; inhibition, % at 3 µM; hit rate 1.5% among 360,000;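 active means inhibition above a per-plate cutoff, the mean inhibition of test compounds on that plate plus 3 SD, cut at about 49% in these data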
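System: RD-HGA16 CHO cells with stable hTAAR1 and Gα16 | Probe or stimulus: EC80 β-phenethylamine stimulus | Dosing: 3 µM, single point | Times: Dye loading 75 min at 37 °C, then 30 min room temperature | Measured by: Fluo-8 calcium-sensitive fluorescence | Read-out basis: % inhibition of agonist calcium response | Replicates: n of 1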
GPR7 antag conf: confirmation of human GPR7 antagonists; shares compounds with GPR7 antag; GPR7-expressing cells, calcium fluorescence antagonist mode; hit rate 52% among 2,400; inhibition, % at 4.4 µM; in the data active means inhibition above about 24%;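 further: stimulated with the GPR7 agonist NPW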
MCHR1 antag: MCHR1 (human) antagonism in GPR7 counter-screen. shares compounds with GPR7 antag. MCHR1-expressing cells, fluorescence antagonist assay. inhibition, % at 4.4 µM. hit rate 62% among 2,400. AID 2148; in the data active means inhibition above about 22%
Hits are given with their value; . = inactive; / = no result shown. In the library only some 3.4% were active in any assay of this set; here they are far more common.

SMILES	TAAR1 agonist	LANA-H2B inh	GPR7 antag	TRPML3 ag	TRPN1 ag	TAAR1 antag	GPR7 antag conf	MCHR1 antag
O=[N+]([O-])c1ccc(Cn2cc(-c3cccc(C(F)(F)F)c3)nn2)cc1	.	.	.	/	/	.	/	/
CC1(C(=O)Nc2ccccc2Br)CCN1C(=O)Cc1ccccc1Cl (stereo not given)	.	/	/	/	/	.	/	/
CC(=O)Nc1ccc(S(=O)(=O)NCc2nc(-c3cccc(C)c3)no2)cc1	.	.	24	/	/	.	.	.
COc1cccc(C2NC(=S)NC(C)=C2C(C)=O)c1 (stereo not given)	.	/	/	/	/	.	/	/
N/N=C(/Cc1nc2ccccc2[nH]1)c1ccc([N+](=O)[O-])cc1	.	.	36	.	.	.	.	.
CC1CCN(CC(O)COC2CC(C)CCC2C(C)C)CC1 (stereo not given)	.	.	23	.	.	.	.	.
COC(=O)[C@]12C[C@H](CC(=O)NCc3cccs3)C(=O)N(Cc3ccc4c(c3)OCO4)C1=C[C@H](C(C)(C)C)O[C@@H]2C	.	/	/	/	/	.	/	/
CCN(CC)CCn1c(=N)n(CC(O)COc2cccc(C)c2)c2ccccc21 (stereo not given)	.	.	.	.	.	.	/	/
C[C@@H]1CN([C@@H](C)CO)C(=O)CCCn2cc(nn2)CO[C@H]1CN(C)C(=O)Nc1ccc(C(F)(F)F)cc1	.	/	/	/	/	.	/	/
Cc1cc(-c2ccc(C(C)C)c(S(=O)(=O)N3CCN(c4ccccc4)CC3)c2)on1	.	.	27	/	/	.	30	40
N#Cc1c(NC(=O)c2cccnc2)sc2c1CCC2	.	.	.	.	.	.	/	/
COCc1[nH]nc2c1C(c1ccc(C)cc1)NC2=O (stereo not given)	.	/	/	/	/	.	/	/
CCOc1ccc(N2CC(C(=O)Nc3ccncc3)CC2=O)cc1 (stereo not given)	.	.	25	/	/	.	.	.
O=C(c1ccc(F)cc1)C1CCN(CCCn2c(=O)[nH]c3ccccc32)CC1	.	/	/	/	/	.	/	/
CC1(C)CC(=O)C=C(c2ccccc2F)C1=O	.	/	/	/	/	.	/	/
Cc1ccc(Cl)cc1NC(=O)c1cc2ccccc2cc1O	.	.	25	.	.	.	54	53
O=C(O)[C@H]1CCCC[C@H]1C(=O)Nc1ccc(S(=O)(=O)N2CCCCC2)cc1	.	.	23	/	/	.	.	.
C#CCOCCOCCOCCNc1nc(N2CCOCC2)nc(N2CCN(C(=O)[C@H](Cc3cc4ccccc4[nH]3)n3cc([C@@H](N)CC(C)C)nn3)CC2)n1	/	.	.	.	.	/	/	/
Cc1nc2n(n1)C(O)c1cc([N+](=O)[O-])ccc1S2 (stereo not given)	/	.	31	.	.	/	.	.
O=C(Cn1nc([N+](=O)[O-])nc1Br)NC(c1ccccc1)c1ccccc1	.	.	34	.	.	.	.	.
COc1ccc(CNc2nc(S(=O)(=O)c3ccccc3)c(Cl)s2)cc1OC	.	.	34	.	.	.	35	54
CCc1ccc(CNC(=O)Cn2nc(-c3ccccc3)ccc2=O)cc1	.	.	31.1	.	.	.	.	.
O=C(Nc1ccc(OC(F)F)cc1)Nc1cccc(C(F)(F)F)c1	.	.	39	.	.	.	54	68
CC(O)CNCCCOc1ccc(Cl)cc1C(C)(C)C (stereo not given)	.	.	21.3	.	.	.	38.4	45.5
CC1(Cc2c(Cl)cccc2Cl)C(=O)Nc2cc(-c3ccccc3Cl)ccc21 (stereo not given)	.	/	/	/	/	.	/	/
